Assays:
Protease [1] = target: T1, Protease (Human immunodeficiency virus 1, UniProt Q9YQ12); assay: Inhibition of Human immunodeficiency virus 1 protease using Abz-Thr-Ile-Nle-Phe(p-NO2)-Gln-Arg-NH2 as substrate by fluorescence analysis
In short: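 Recombinant wild-type HIV-1 PR with fluorogenic substrate Abz-NF*-6, run at pH 5.5. […] 1.2 nM PR needed to detect activity. Active enzyme concentration set by titration with ritonavir and nelfinavir. The IC50 measurability limit is one-half of the active enzyme concentration.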

[2] = tested on: Human immunodeficiency virus 1; assay: Antiviral activity against Human immunodeficiency virus 1 3B infected in human MT2 cells assessed as survival of virus infected cells at 10 nM after 72 to 96 hrs by MTT assay; format: functional
In short: (§1)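 HIV-1 IIIB from supernatants of chronically infected H9/HTLV IIIB cells; stock characterized by p24, RT activity and infectivity (2 × 10⁶ infectious virions/mL). MT-2 cells in RPMI 1640 + 10% FCS, infected at MOI 0,1 and incubated with inhibitor for 72−96 h. Microtiter infection assay, MTT uptake read at 540 nm, expressed as % survival of virus-infected cells.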

[3] = tested on: Human immunodeficiency virus 1; assay: Antiviral activity against Human immunodeficiency virus 1 3B infected in human MT2 cells assessed as survival of virus infected cells at 5 nM after 72 to 96 hrs by MTT assay; format: functional; in short: as §1
[4] = tested on: Human immunodeficiency virus 1; assay: Antiviral activity against Human immunodeficiency virus 1 3B infected in human MT2 cells assessed as inhibition of reverse transcriptase activity at 10 nM after 72 to 96 hrs by MTT assay relative to untreated control; format: functional; parameters: scale not given: the % may be the effect or the level left
[5] = tested on: Human immunodeficiency virus 1; assay: Antiviral activity against Human immunodeficiency virus 1 3B infected in human MT2 cells assessed as inhibition of reverse transcriptase activity at 5 nM after 72 to 96 hrs by MTT assay relative to untreated control; format: functional; parameters: scale not given: the % may be the effect or the level left
Protease [6] = target: T1, Protease; assay: Inhibition of HIV1 3B protease activity in human H9 cells using Abz-Thr-Ile-Nle-Phe(p-NO2)-Gln-Arg-NH2 as substrate after 40 mins by spectrophotometric analysis; format: cell-based
[7] = (§2) Cytotoxicity against human MT2 cells assessed as maximum non-toxic concentration after 72 hrs by MTT assay; format: cell-based; settings: MT2 cells, read-out: MNCC
In short: (§3)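 MT-2 cells grown in RPMI 1640 with 10% fetal calf serum and exposed to inhibitor for 72 or 96 h. MTT uptake read-out. CC50 is derived from % cell survival. MNC is the highest concentration that alters neither monolayer morphology nor survival rate. Six to eight parallels per experiment, each experiment run in triplicate.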

MT2 [8] = assay: as §2; format: cell-based; settings: mt2, 72 h; in short: as §3
[9] = (§4) Cytotoxicity against human MT2 cells assessed as maximum non-toxic concentration after 96 hrs by MTT assay; format: cell-based; settings: MT2 cells, read-out: MNCC; in short: as §3
MT2 [10] = assay: as §4; format: cell-based; settings: mt2, 96 h; in short: as §3
[11] = (§5) Cytotoxicity against human MT2 cells after 72 hrs by MTT assay; format: cell-based; settings: MT2 cells; in short: as §3
MT2 [12] = assay: as §5; format: cell-based; settings: mt2, 72 h; in short: as §3
[13] = (§6) Cytotoxicity against human MT2 cells after 96 hrs by MTT assay; format: cell-based; settings: MT2 cells; in short: as §3
MT2 [14] = assay: as §6; format: cell-based; settings: mt2, 96 h; in short: as §3
MT2 [15] = assay: Ratio of MNC for human MT2 cells after 96 hrs to MNC for human MT2 cells after 72 hrs; format: ADME, cell-based
[16] = Ratio of CC50 for human MT2 cells after 96 hrs to CC50 for human MT2 cells after 72 hrs; format: cell-based
[17] = tested on: Human immunodeficiency virus 1; assay: Antiviral activity against Human immunodeficiency virus 1 3B infected in human MT2 cells assessed as survival of virus infected cells at 0.1 nM after 72 to 96 hrs by MTT assay; format: functional; in short: as §1
[18] = tested on: Human immunodeficiency virus 1; assay: Antiviral activity against Human immunodeficiency virus 1 3B infected in human MT2 cells assessed as survival of virus infected cells at 0.001 nM after 72 to 96 hrs by MTT assay; format: functional; in short: as §1
[19] = tested on: Human immunodeficiency virus 1; assay: Antiviral activity against Human immunodeficiency virus 1 3B infected in human MT2 cells assessed as survival of virus infected cells at 0.0001 nM after 72 to 96 hrs by MTT assay; format: functional; in short: as §1
[20] = tested on: Human immunodeficiency virus 1; assay: Antiviral activity against Human immunodeficiency virus 1 3B infected in human MT2 cells assessed as survival of virus infected cells at 0.00001 nM after 72 to 96 hrs by MTT assay; format: functional; in short: as §1
[21] = tested on: Human immunodeficiency virus 1; assay: Antiviral activity against Human immunodeficiency virus 1 3B infected in human MT2 cells assessed as survival of virus infected cells at 0.000001 nM after 72 to 96 hrs by MTT assay; format: functional; in short: as §1
[22] = tested on: Human immunodeficiency virus 1; assay: Antiviral activity against Human immunodeficiency virus 1 3B infected in human MT2 cells assessed as survival of virus infected cells at 0.0000001 nM after 72 to 96 hrs by MTT assay; format: functional; in short: as §1
[23] = tested on: Human immunodeficiency virus 1; assay: Antiviral activity against Human immunodeficiency virus 1 3B infected in human MT2 cells assessed as inhibition of reverse transcriptase activity at 0.1 nM after 72 to 96 hrs by MTT assay relative to untreated control; format: functional; parameters: scale not given: the % may be the effect or the level left
[24] = tested on: Human immunodeficiency virus 1; assay: Antiviral activity against Human immunodeficiency virus 1 3B infected in human MT2 cells assessed as inhibition of reverse transcriptase activity at 0.001 nM after 72 to 96 hrs by MTT assay relative to untreated control; format: functional; parameters: scale not given: the % may be the effect or the level left
[25] = tested on: Human immunodeficiency virus 1; assay: Antiviral activity against Human immunodeficiency virus 1 3B infected in human MT2 cells assessed as inhibition of reverse transcriptase activity at 0.0001 nM after 72 to 96 hrs by MTT assay relative to untreated control; format: functional; parameters: scale not given: the % may be the effect or the level left
[26] = tested on: Human immunodeficiency virus 1; assay: Antiviral activity against Human immunodeficiency virus 1 3B infected in human MT2 cells assessed as inhibition of reverse transcriptase activity at 0.00001 nM after 72 to 96 hrs by MTT assay relative to untreated control; format: functional; parameters: scale not given: the % may be the effect or the level left
[27] = tested on: Human immunodeficiency virus 1; assay: Antiviral activity against Human immunodeficiency virus 1 3B infected in human MT2 cells assessed as inhibition of reverse transcriptase activity at 0.000001 nM after 72 to 96 hrs by MTT assay relative to untreated control; format: functional; parameters: scale not given: the % may be the effect or the level left
[28] = tested on: Human immunodeficiency virus 1; assay: Antiviral activity against Human immunodeficiency virus 1 3B infected in human MT2 cells assessed as inhibition of reverse transcriptase activity at 0.0000001 nM after 72 to 96 hrs by MTT assay relative to untreated control; format: functional; parameters: scale not given: the % may be the effect or the level left

T1 sequence (Q9YQ12 whole entry): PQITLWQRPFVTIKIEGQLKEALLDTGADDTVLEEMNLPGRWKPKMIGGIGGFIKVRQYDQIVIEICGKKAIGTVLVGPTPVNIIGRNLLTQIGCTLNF

Question: With `Cc1cccc(C)c1OCC(=O)N1CCC[C@H]1[C@H](O)[C@@H](O)[C@@H]1CCCN1C(=O)COc1c(C)cccc1C` as the molecule, how does the IC50 (Protease [1]) read?
Answer: 290 µM

Question: Which IC50 (Protease [1]) does the source give for `Cc1cccc(C)c1OCC(=O)N[C@@H](Cc1ccccc1)[C@H](O)[C@@H](O)[C@H](Cc1ccccc1)NC(=O)COc1c(C)cccc1C` here?
Answer: 0.028 µM

Question: Which IC50 (Protease [1]) does the source give for `CC(=O)N[C@@H](Cc1c[nH]c2ccccc12)C(=O)N[C@H](C(=O)N1CCC[C@H]1[C@H](O)[C@@H](O)[C@H](Cc1ccccc1)NC(=O)COc1c(C)cccc1C)C(C)C` here?
Answer: 0.075 µM

Question: For `Cc1cccc(C)c1OCC(=O)N[C@@H](Cc1ccccc1)[C@@H](O)[C@H](O)[C@H]1CCCN1C(=O)COc1c(C)cccc1C`, which IC50 (Protease [1]) is on record?
Answer: 3.3 µM

Question: With `CC(=O)N[C@@H](Cc1c[nH]c2ccccc12)C(=O)N[C@H](C(=O)N[C@@H](Cc1ccccc1)[C@H](O)[C@@H](O)[C@@H]1CCCCN1C(=O)[C@@H](NC(=O)[C@H](Cc1c[nH]c2ccccc12)NC(C)=O)C(C)C)C(C)C` as the molecule, how does the IC50 (Protease [1]) read?
Answer: 0.0018 µM

Question: With `CC(=O)c1ccc(OCC(=O)N[C@@H](Cc2ccccc2)[C@H](O)[C@@H](O)[C@@H]2CCCN2C(=O)COc2ccc(C(C)=O)cc2)cc1` as the molecule, how does the IC50 (Protease [1]) read?
Answer: 116 µM

Question: With `O=C(COc1ccccc1)N[C@@H](Cc1ccccc1)[C@H](O)[C@@H](O)[C@@H]1CCCN1C(=O)COc1ccccc1` as the molecule, how does the IC50 (Protease [1]) read?
Answer: 0.614 µM

Question: Which IC50 (Protease [1]) does the source give for `Cc1cccc(C)c1OCC(=O)N[C@@H](Cc1ccccc1)[C@H](O)[C@@H](O)[C@@H]1CCCN1C(=O)COc1ccccc1` here?
Answer: 0.085 µM

Question: For `CC(=O)N[C@@H](Cc1c[nH]c2ccccc12)C(=O)N[C@H](C(=O)N[C@@H](Cc1ccccc1)[C@H](O)[C@@H](O)[C@H](Cc1ccccc1)NC(=O)[C@@H](NC(=O)[C@H](Cc1c[nH]c2ccccc12)NC(C)=O)C(C)C)C(C)C`, which IC50 (Protease [1]) is on record?
Answer: 0.006 µM

Question: Which IC50 (Protease [1]) does the source give for `Cc1cccc(C)c1OCC(=O)N[C@@H](Cc1ccccc1)[C@H](O)[C@@H](O)[C@@H]1CCCCN1C(=O)COc1c(C)cccc1C` here?
Answer: 0.175 µM

Question: With `CC[C@H](NC(=O)COc1ccccc1C)[C@H](O)[C@@H](O)[C@@H]1CCCN1C(=O)COc1ccccc1C` as the molecule, how does the IC50 (Protease [1]) read?
Answer: 0.655 µM

Question: Which IC50 (Protease [1]) does the source give for `CC(=O)N[C@@H](Cc1c[nH]c2ccccc12)C(=O)N[C@H](C(=O)N[C@@H](Cc1ccccc1)[C@H](O)[C@@H](O)[C@@H]1CCCN1C(=O)[C@@H](NC(=O)[C@H](Cc1c[nH]c2ccccc12)NC(C)=O)C(C)C)C(C)C` here?
Answer: < 0.0006 µM

Question: And the survival at 0.01 µM [2]?
Answer: > 90%

Question: And the survival at 0.005 µM [3]?
Answer: > 90%

Question: And the Activity [4]?
Answer: 24%

Question: And the Activity [5]?
Answer: 50%

Question: What about the IC50 (Protease [6]) of the same molecule?
Answer: 5 nM

Question: And the MNTC at 72 h [7]?
Answer: 10 nM

Question: What about the Activity (MT2 [8]) of the same molecule?
Answer: Dose-dependent effect

Question: What about the MNTC at 96 h [9] of the same molecule?
Answer: 0.3 nM

Question: And the Activity (MT2 [10])?
Answer: Dose-dependent effect

Question: And the CC50 at 72 h [11]?
Answer: 2500 µM

Question: And the Activity (MT2 [12])?
Answer: Dose-dependent effect

Question: What about the CC50 at 96 h [13] of the same molecule?
Answer: 0.5 µM

Question: And the Activity (MT2 [14])?
Answer: Dose-dependent effect

Question: And the Ratio (MT2 [15])?
Answer: 33

Question: And the selectivity ratio [16]?
Answer: 5000

Question: For `CC[C@H](C)[C@H](NC(=O)[C@@H](NC(C)=O)C(C)C)C(=O)N1CCC[C@H]1[C@H](O)[C@@H](O)[C@H](Cc1ccccc1)NC(=O)[C@H](CC(N)=O)NC(=O)[C@H](CC(C)C)NC(=O)[C@H](CO)NC(C)=O`, which IC50 (Protease [1]) is on record?
Answer: 0.0006 µM

Question: With `Cc1cccc(C)c1OCC(=O)N[C@@H](Cc1ccccc1)[C@H](O)[C@@H](O)[C@@H]1CCCN1C(=O)COc1c(C)cccc1C` as the molecule, how does the IC50 (Protease [1]) read?
Answer: 0.0096 µM

Question: And the survival at 0.0001 µM [17]?
Answer: 78%

Question: And the survival at 1 pM [18]?
Answer: 80%

Question: What about the survival at 100 fM [19] of the same molecule?
Answer: 87%

Question: What about the survival at 10 fM [20] of the same molecule?
Answer: 90%

Question: What about the survival at 1 fM [21] of the same molecule?
Answer: > 90%

Question: What about the survival at 1e-10 µM [22] of the same molecule?
Answer: > 90%

Question: What about the Activity [23] of the same molecule?
Answer: 24%

Question: What about the Activity [24] of the same molecule?
Answer: 25%

Question: And the Activity [25]?
Answer: 26%

Question: And the Activity [26]?
Answer: 29%

Question: What about the Activity [27] of the same molecule?
Answer: 28%

Question: And the Activity [28]?
Answer: 26%

Question: And the IC50 (Protease [6])?
Answer: 0.0015 nM

Question: What about the MNTC at 72 h [7] of the same molecule?
Answer: 0.1 nM

Question: And the Activity (MT2 [8])?
Answer: Dose-dependent effect

Question: And the MNTC at 96 h [9]?
Answer: 0.1 nM

Question: And the Activity (MT2 [10])?
Answer: Dose-dependent effect

Question: What about the CC50 at 72 h [11] of the same molecule?
Answer: 300 µM

Question: And the Activity (MT2 [12])?
Answer: Dose-dependent effect

Question: And the CC50 at 96 h [13]?
Answer: 1000 µM

Question: And the Activity (MT2 [14])?
Answer: Dose-dependent effect

— ChEMBL document CHEMBL2046312, “Synthesis and biological activity of potent HIV-1 protease inhibitors based on Phe-Pro dihydroxyethylene isosteres” (J Med Chem, 2012)
